# In ChEMBL document CHEMBL1129483, “Antitumor 2-(aminocarbonyl)-1,2-bis(methylsulfonyl)-1-(2-chloroethyl)- hydrazines” (1996):
# System: Mus musculus
# Assay: Average percent change in body weight from onset to termination of therapy at dose 5(mg/kg)
# Assay type: functional
# Procedure, shortened: (§1)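 CD2F1 mice implanted ip with 10^5 L1210 leukemia cells (kept by serial passage in culture and periodic ip passage in donor mice). Drug given ip in 100% DMSO, at most 0.025 mL, once daily for 6 consecutive days starting 24 h after implantation. Groups of 5–10 mice; vehicle-treated tumor-bearing controls. Body weight change is the average percent from onset to termination of therapy, used as a toxicity index.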
row,SMILES,Change
1,C=CCNC(=O)N(N(CCCl)S(C)(=O)=O)S(C)(=O)=O,-1.6%
2,CS(=O)(=O)N(CCCl)N(C(=O)NCCCCl)S(C)(=O)=O,-2.8%
3,CNC(=O)N(N(CCCl)S(C)(=O)=O)S(C)(=O)=O [LAROMUSTINE],9.9%

# System: Mus musculus
# Assay: Average survival time of treated /control mice*100 was determined at a daily dose of 5 mg/kg
# Assay type: functional
# Procedure, shortened: (§2)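 L1210 leukemia cells kept by serial passage in culture. 10^5 cells given ip to CD2F1 mice. Drug in 100% DMSO given ip once daily for 6 days starting 24 h after implant. 5–10 mice per group, with vehicle-treated controls. %T/C is average survival time of treated mice over controls ×100. 60-day survivors (cures) are excluded from the calculation.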
row,SMILES,T/C
1,C=CCNC(=O)N(N(CCCl)S(C)(=O)=O)S(C)(=O)=O,184%
2,CS(=O)(=O)N(CCCl)N(C(=O)NCCCCl)S(C)(=O)=O,111%
3,CNC(=O)N(N(CCCl)S(C)(=O)=O)S(C)(=O)=O [LAROMUSTINE],234%

# System: Mus musculus
# Assay: Average percent change in body weight from onset to termination of therapy at dose 15(mg/kg)
# Assay type: functional
# Procedure, shortened: as §1
row,SMILES,Change
1,CS(=O)(=O)N(CCCl)N(C(=O)NCCCl)S(C)(=O)=O,-4%
2,C=CCNC(=O)N(N(CCCl)S(C)(=O)=O)S(C)(=O)=O,-2.9%
3,CS(=O)(=O)N(CCCl)N(C(=O)NCCCCl)S(C)(=O)=O,-8.8%
4,CNC(=O)N(N(CCCl)S(C)(=O)=O)S(C)(=O)=O [LAROMUSTINE],-2.1%

# System: Mus musculus
# Assay: Average survival time of treated /control mice*100 was determined at a daily dose of 20 mg/kg
# Assay type: functional
# Procedure, shortened: as §2
row,SMILES,T/C
1,CS(=O)(=O)N(CCCl)N(C(=O)NCCCl)S(C)(=O)=O,239%

# System: Mus musculus
# Assay: %60 day survivors were determined for the compound as the mouse […] at dose 5 mg/kg
# Assay type: functional
# Procedure, shortened: (§3)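 L1210 leukemia cells kept by serial passage in culture. 10^5 cells given ip to CD2F1 mice. Drug in 100% DMSO, at most 0.025 mL, given ip once daily for 6 consecutive days starting 24 h after implant. 5–10 mice per group, with vehicle-treated tumor-bearing controls. Value is the percentage of mice alive and symptom-free 60 days after tumor implant.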
row,SMILES,Survivors
1,C=CCNC(=O)N(N(CCCl)S(C)(=O)=O)S(C)(=O)=O,20%
2,CNC(=O)N(N(CCCl)S(C)(=O)=O)S(C)(=O)=O [LAROMUSTINE],40%

# System: Mus musculus
# Assay: Average percent change in body weight from onset to termination of therapy at dose 10(mg/kg)
# Assay type: functional
# Procedure, shortened: as §1
row,SMILES,Change
1,CS(=O)(=O)N(CCCl)N(C(=O)NCCCl)S(C)(=O)=O,-4.7%
2,C=CCNC(=O)N(N(CCCl)S(C)(=O)=O)S(C)(=O)=O,-2.1%
3,CS(=O)(=O)N(CCCl)N(C(=O)NCCCCl)S(C)(=O)=O,-5.6%
4,CNC(=O)N(N(CCCl)S(C)(=O)=O)S(C)(=O)=O [LAROMUSTINE],-5.6%

# System: Mus musculus
# Assay: %60 day survivors were determined for the compound as the mouse […] at dose 15 mg/kg
# Assay type: functional
# Procedure, shortened: as §3
row,SMILES,Survivors
1,CS(=O)(=O)N(CCCl)N(C(=O)NCCCl)S(C)(=O)=O,80%
2,C=CCNC(=O)N(N(CCCl)S(C)(=O)=O)S(C)(=O)=O,100%
3,CS(=O)(=O)N(CCCl)N(C(=O)NCCCCl)S(C)(=O)=O,20%
4,CNC(=O)N(N(CCCl)S(C)(=O)=O)S(C)(=O)=O [LAROMUSTINE],100%

# System: Mus musculus
# Assay: Average survival time of treated /control mice*100 was determined at a daily dose of 15 mg/kg
# Assay type: functional
# Procedure, shortened: as §2
row,SMILES,T/C
1,CS(=O)(=O)N(CCCl)N(C(=O)NCCCl)S(C)(=O)=O,216%
2,CS(=O)(=O)N(CCCl)N(C(=O)NCCCCl)S(C)(=O)=O,192%

# System: Mus musculus
# Assay: Average survival time of treated /control mice*100 was determined at a daily dose of 10 mg/kg
# Assay type: functional
# Procedure, shortened: as §2
row,SMILES,T/C
1,C=CCNC(=O)N(N(CCCl)S(C)(=O)=O)S(C)(=O)=O,394%
2,CS(=O)(=O)N(CCCl)N(C(=O)NCCCCl)S(C)(=O)=O,187%

# System: Mus musculus
# Assay: %60 day survivors were determined for the compound as the mouse […] at dose 10 mg/kg
# Assay type: functional
# Procedure, shortened: as §3
row,SMILES,Survivors
1,CS(=O)(=O)N(CCCl)N(C(=O)NCCCl)S(C)(=O)=O,100%
2,C=CCNC(=O)N(N(CCCl)S(C)(=O)=O)S(C)(=O)=O,40%
3,CNC(=O)N(N(CCCl)S(C)(=O)=O)S(C)(=O)=O [LAROMUSTINE],100%

# System: Mus musculus
# Assay: %60 day survivors were determined for the compound as the mouse […] at dose 20 mg/kg
# Assay type: functional
# Procedure, shortened: as §3
row,SMILES,Survivors
1,CS(=O)(=O)N(CCCl)N(C(=O)NCCCl)S(C)(=O)=O,80%

# System: Mus musculus
# Assay: Average percent change in body weight from onset to termination of therapy at dose 20(mg/kg)
# Assay type: functional
# Procedure, shortened: as §1
row,SMILES,Change
1,CS(=O)(=O)N(CCCl)N(C(=O)NCCCl)S(C)(=O)=O,-10.4%
